Drawing on ChEMBL document CHEMBL5576116, “Structural modification of the propyl linker of cjoc42 in combination with sulfonate ester and triazole replacements for enhanced gankyrin binding and anti-proliferative activity” (Bioorg Med Chem, 2024), this text covers IC50 and Activity for 42 compounds.

The source made the active and inactive calls. The rule behind the calls is not given here.

For orientation: IC50 means the concentration at which inhibition is half-maximal.

For data set [1], the system named is HuH-6. Kind of data set: Antiproliferative activity against human HuH-6 cells incubated for 72 hrs by MTT assay. Type of data set: functional, cell-based. Particulars: HuH-6, 72 h. In short, it runs like this:
(§1)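 Cells kept in DMEM with 10% FBS and 1% penicillin/streptomycin, seeded at 2.5 x 10^4 cells/well and left 24 h before drug. Exposed to increasing compound concentrations for 72 h at 37 °C, 5% CO2. MTT dye (5.4 mg/mL) added for 3 h at 37 °C, formazan dissolved in DMSO, A570 read. 6–8 replicates per treatment; IC50 from dose–response curves.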
In general terms: Formazan colour is commonly taken as a measure of viable cells.

Data set [2] in a line: Cytotoxicity against HEK293 cells. The data set is classed as toxicity, cell-based. Particulars: human. In a few lines: as §1
Another data set has as its system Huh-7. Kind of data set: Antiproliferative activity against human HuH-7 cells incubated for 72 hrs by MTT assay. Type of data set: functional, cell-based. To be noted: Huh-7, 72 h. In short, it runs like this:
as §1

For another data set, the system named is Hep 3B2. Description: Antiproliferative activity against human Hep3B cells incubated for 72 hrs by MTT assay. Type of data set: functional, cell-based.
The test system of a further data set is HepG2. Kind of data set: Antiproliferative activity against human HepG2 cells incubated for 72 hrs by MTT assay. The data set is classed as functional, cell-based. Particulars: HepG2, 72 h.
Data set [3] concerns the target T1, 26S proteasome non-ATPase regulatory subunit 10 (Homo sapiens) (UniProt O75832).
T1 sequence (whole entry): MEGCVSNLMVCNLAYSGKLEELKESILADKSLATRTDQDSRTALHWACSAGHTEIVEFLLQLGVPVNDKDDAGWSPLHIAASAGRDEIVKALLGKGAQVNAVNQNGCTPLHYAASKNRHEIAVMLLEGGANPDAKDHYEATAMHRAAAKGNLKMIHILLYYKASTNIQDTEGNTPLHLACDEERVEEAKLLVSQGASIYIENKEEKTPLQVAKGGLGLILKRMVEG
Description: Binding affinity to gankyrin in human HuH-6 cells assessed as thermal stability incubated for 5 hrs by CETSA. Type of data set: cell-based. In short, it runs like this:
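HuH6 cells treated for 5 h with compound or vehicle, 0.25% DMSO final. Harvested cells split into six aliquots heated at 50, 53, 56, 59, 62 or 65 °C. Lysed in RIPA with protease/phosphatase inhibitors, 60 min on ice. 15 μg protein run on reducing SDS-PAGE, blotted to PVDF, probed for gankyrin with β-actin reference, ECL detection. Melt curve mean ± SD, n = 3.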

Data set [4] deals with HuH-6. Kind of data set: Upregulation of Rb protein level in human HuH-6 cells at 0.82 to 3.3 uM incubated for 48 hrs by Western blotting analysis. Particulars: dose 0.82-3.3 µM. The data set is classed as functional, cell-based. In short, it runs like this: (§2)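 HuH6 cells in 10 cm dishes exposed to varying compound concentrations or vehicle (0.25% DMSO final) for 48 h. Harvested in cold PBS, lysed in RIPA plus protease/phosphatase inhibitors for 60 min on ice. 15 μg protein on reducing SDS-PAGE, transferred to PVDF, immunoblotted for p53, Rb and gankyrin with cyclophilin as reference; ECL detection. Run in duplicate.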
In general terms: A western blot detects proteins with antibodies after separation by electrophoresis.

The test system of data set [5] is HuH-6. Kind of data set: Upregulation of p53 protein level in human HuH-6 cells at 0.82 to 3.3 uM incubated for 48 hrs by Western blotting analysis. The data set is classed as functional, cell-based. To be noted: dose 0.82-3.3 µM. In short, it runs like this: as §2
The subject of data set [6] is HuH-6. Kind of data set: Effect on gankyrin protein level in human HuH-6 cells at 0.82 to 3.3 uM incubated for 48 hrs by Western blotting analysis. Type of data set: functional, cell-based. Particulars: dose 0.82-3.3 µM. In a few lines:
as §2

The test system of data set [7] is HuH-6. Description: Induction of cell cycle arrest in human HuH-6 cells assessed as accumulation of cells at […] phase at 3.3 uM incubated for 72 hrs PI/RNAase staining based flow cytometry analysis. Type of data set: functional. In a few lines: (§3)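 HuH6 cells treated 72 h with compound or vehicle (0.25% DMSO final), harvested in cold PBS, normalized, fixed in 70% ethanol at −20 °C overnight. Pellet stained with PI/RNase for 30 min at 37 °C, then analyzed by flow and imaging cytometry. Mean ± SD, n = 3; one-way ANOVA, P < 0.05 significant.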
Background: Flow cytometry measures light scatter and fluorescence of single cells or particles in a stream.

The subject of data set [8] is HuH-6. Description: Induction of cell cycle arrest in human HuH-6 cells assessed as decrease in S phase cells at 3.3 uM incubated for 72 hrs PI/RNAase staining based flow cytometry analysis. Type of data set: functional. In a few lines: as §3

The compound `O=C(NCCCCNC(=O)c1ccc(C(F)(F)F)cc1)c1ccc(-c2ccccc2)cc1` showed an IC50 in the data set on HuH-6 [1] greater than 50 µM.
Same read-out and setting: the value for `COC(=O)c1ccc(-n2cc(CCNC(=O)c3ccc(C)cc3)nn2)cc1` was greater than 50 µM.
Still for that read-out and setting: the value for `Cc1ccc(C(=O)NCCCNC(=O)c2ccc(C)cc2)cc1` was greater than 50 µM.
Same read-out and setting: the result for `COC(=O)c1ccc(-n2cc(CCCCOS(=O)(=O)c3ccc(C)cc3)nn2)cc1` reads greater than 50 µM.
For the compound `Cc1ccc(C(=O)NCCCNC(=O)c2ccc(-c3ccccc3)cc2)cc1`, in the data set on HuH-6 [1], the IC50 amounted to 20.3 µM.
Still for that read-out and setting: the result for `COc1ccc(CNC(=O)Nc2ccc(C)cc2)cc1` reads greater than 50 µM; that for `COC(=O)c1ccc(CNC(=O)Nc2ccc(C)cc2)cc1`, greater than 50 µM; that for `COC(=O)c1ccc(-n2cc(CCCOS(=O)(=O)c3ccc(C)cc3)nn2)cc1`, greater than 50 µM.
`COC(=O)c1ccc(-n2cc(CCCCNC(=O)c3ccc(C)cc3)nn2)cc1` displayed an IC50 with HuH-6 [1] of 19.5 µM.
On the same count and under the same terms, the value for `COC(=O)c1ccc(-n2cc(CNC(=O)c3ccc(C)cc3)nn2)cc1` was greater than 50 µM.
The same measure, in the same setting: the value for `Cc1ccc(C(=O)NCCNC(=O)c2ccc(C)cc2)cc1` was 30.2 µM; that for `COC(=O)c1ccc(NC(=O)NS(=O)(=O)c2ccc(C)cc2)cc1` was greater than 50 µM.
The compound `Cc1ccc(C(=O)NCCCCNC(=O)c2ccc(-c3ccccc3)cc2)cc1` displayed an IC50 in the data set with HuH-6 [1] greater than 50 µM.
Same read-out and setting: the value for `COC(=O)c1ccc(NC(=O)CC(=O)Nc2ccc(C(=O)OC)cc2)cc1` was greater than 50 µM.
Same read-out and setting: the result for `Cc1ccc(NC(=O)CCC(=O)Nc2ccc(C)cc2)cc1` reads greater than 50 µM.
Same read-out and setting: the value for `COC(=O)c1ccc(C(=O)NCCNC(=O)c2ccc(C(=O)OC)cc2)cc1` was greater than 50 µM; that for `Cc1ccc(CNC(=O)Nc2ccc(C)cc2)cc1` was greater than 50 µM; that for `COC(=O)c1ccc(C(=O)NCCCNC(=O)c2ccc(C)cc2)cc1` was greater than 50 µM.
Turning to `COC(=O)c1ccc(C(=O)NCCNC(=O)c2ccc(C)cc2)cc1`, the IC50 with HuH-6 [1] was 31 µM.
For the compound `COC(=O)c1ccc(CNC(=O)NS(=O)(=O)c2ccc(C)cc2)cc1`, the IC50 in the data set on HuH-6 [1] was greater than 50 µM.
The same measure, in the same setting: the result for `Cc1ccc(NC(=O)CCCCC(=O)Nc2ccc(C)cc2)cc1` reads greater than 50 µM; that for `COC(=O)c1ccc(C(=O)NCCCNC(=O)c2ccc(-c3ccccc3)cc2)cc1`, greater than 50 µM.
Still for that read-out and setting: the result for `COc1ccc(CNC(=O)NS(=O)(=O)c2ccc(C)cc2)cc1` reads greater than 50 µM; that for `Cc1ccc(CNC(=O)NS(=O)(=O)c2ccc(C)cc2)cc1`, greater than 50 µM.
Still for that read-out and setting: the result for `Cc1ccc(C(=O)NCCCCNC(=O)c2ccc(C)cc2)cc1` reads greater than 50 µM.
Turning to `Cc1ccc(NC(=O)NS(=O)(=O)c2ccc(C)cc2)cc1`, in the data set with HuH-6 [1], the IC50 was greater than 50 µM.
Still for that read-out and setting: the result for `COC(=O)c1ccc(C(=O)NCCCCNC(=O)c2ccc(C(=O)OC)cc2)cc1` reads greater than 50 µM; that for `O=C(NCCCNC(=O)c1ccc(C(F)(F)F)cc1)c1ccc(-c2ccccc2)cc1`, greater than 50 µM; that for `COC(=O)c1ccc(-n2cc(CCOS(=O)(=O)c3ccc(C)cc3)nn2)cc1`, greater than 50 µM.
Still for that read-out and setting: the result for `COC(=O)c1ccc(NC(=O)CCCC(=O)Nc2ccc(C(=O)OC)cc2)cc1` reads 14.1 µM.
Still for that read-out and setting: the value for `COC(=O)c1ccc(NC(=O)Nc2ccc(C)cc2)cc1` was 38.8 µM.
As for `COC(=O)c1ccc(NC(=O)CCC(=O)Nc2ccc(C(=O)OC)cc2)cc1`, the IC50 is 3.3 µM in the data set with HuH-6 [1]; greater than 50 µM in data set [2]; greater than 50 µM in the data set on Huh-7; greater than 50 µM with Hep 3B2; 24 µM with HepG2. For the same compound, the outcome (in [3]; in the data set with HuH-6 [4]; with HuH-6 [5]; with HuH-6 [7]; in the data set with HuH-6 [8]) was Active. For the same compound, the result in the data set on HuH-6 [6] was inactive.
In the data set on HuH-6 [1], `Cc1ccc(NC(=O)CC(=O)Nc2ccc(C)cc2)cc1` returned an IC50 greater than 50 µM.
Take `COc1ccc(C(=O)NCCCNC(=O)c2ccc(-c3ccccc3)cc2)cc1`: the IC50 in the data set with HuH-6 [1] turned out to be 2.4 µM; in data set [2] it was 3.3 µM.
Take `COC(=O)c1ccc(NC(=O)CCC(=O)Nc2ccc(-c3ccccc3)cc2)cc1`: in the data set on HuH-6 [1], the IC50 is greater than 50 µM.
Consider `COC(=O)c1ccc(NC(=O)CCCCC(=O)Nc2ccc(C(=O)OC)cc2)cc1`, for which the IC50 in the data set with HuH-6 [1] was greater than 50 µM.
The compound `COC(=O)c1ccc(C(=O)NCCCCNC(=O)c2ccc(C)cc2)cc1` came in with an IC50 with HuH-6 [1] greater than 50 µM.
The same measure, in the same setting: the value for `Cc1ccc(NC(=O)Nc2ccc(C)cc2)cc1` was greater than 50 µM; that for `COC(=O)c1ccc(NC(=O)CCCCC(=O)Nc2ccc(C)cc2)cc1` was greater than 50 µM.
The same measure, in the same setting: the result for `COC(=O)c1ccc(C(=O)NCCCCNC(=O)c2ccc(-c3ccccc3)cc2)cc1` reads greater than 50 µM.
On the same count and under the same terms, the result for `Cc1ccc(NC(=O)CCCC(=O)Nc2ccc(C)cc2)cc1` reads greater than 50 µM.
On to `COC(=O)c1ccc(C(=O)NCCCNC(=O)c2ccc(C(=O)OC)cc2)cc1`, for which the IC50 in the data set with HuH-6 [1] was 19.8 µM; in data set [2], greater than 50 µM.
